# The source made the active and inactive calls. No cut-off for these calls is given here.
# What was measured:
# NCI-H460 = experiment: Cytotoxicity against human NCI-H460 cells after 48 hrs by sulforhodamine B assay; type: functional; conditions: NCI-H460, 48 h
# Summary of the method: (§1)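 Human tumor lines exposed to compound for 48 h, then fixed with trichloroacetic acid and stained with sulforhodamine B (NCI standard protocol); optical density read on a microplate reader. GI50 is the concentration giving a 50% reduction in net protein increase, calculated from optical density data.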
# BXPC-3 = experiment: Cytotoxicity against human BxPC3 cells after 48 hrs by sulforhodamine B assay; type: functional; conditions: BXPC-3, 48 h; summary of the method: as §1
# KM-20L2 = experiment: Cytotoxicity against human KM20L2 cells after 48 hrs by sulforhodamine B assay; type: functional; conditions: KM-20L2, 48 h; summary of the method: as §1
# [1] = Displacement of [3H]colchicine from tubulin
# Summary of the method: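 [3H]colchicine binding with 1.0 μM tubulin, 5.0 μM [3H]colchicine and inhibitor at 1.0 μM.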
# P388 = experiment: Cytotoxicity against mouse P388 cells after 48 hrs by Coulter particle counting; conditions: P388, 48 h, read-out: ED50 (the source's name)
# DU-145 = experiment: Cytotoxicity against human DU145 cells after 48 hrs by sulforhodamine B assay; type: functional; conditions: DU-145, 48 h; summary of the method: as §1
# SF-268 = experiment: Cytotoxicity against human SF268 cells after 48 hrs by sulforhodamine B assay; type: functional; conditions: SF-268, 48 h; summary of the method: as §1
# Cryptococcus neoformans [2] = experiment: Antimicrobial activity against Cryptococcus neoformans ATCC 90112 at 64 ug/mL after 72 hrs by broth microdilution assay; type: functional, organism-based
# Summary of the method: (§2)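 Yeast NCCLS broth microdilution (M27-A). Inoculum 0.5 to 2.5×10^3 CFU/mL; 2-fold dilutions in 0.165 M MOPS-buffered RPMI 1640, pH 7.0; compound from DMSO, DMSO-only turbidity control; 35 °C without agitation; read at 72 h (Cryptococcus). MIC = lowest concentration giving no visible growth.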
# Escherichia coli = experiment: Antimicrobial activity against Escherichia coli ATCC 25922 at 64 ug/mL after 24 hrs by broth microdilution assay; type: functional, organism-based
# Summary of the method: (§3)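 NCCLS bacterial broth microdilution (M7-A5). Overnight colonies diluted to about 5×10^5 CFU/mL final; 2-fold compound dilutions (DMSO stock) in cation-adjusted Mueller Hinton II broth; DMSO turbidity control; 35 °C without agitation, 24 h. MIC = lowest concentration with optically clear wells.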
# Micrococcus luteus [3] = experiment: Antimicrobial activity against Micrococcus luteus Presque Isle 456 after 24 hrs by broth microdilution assay; type: functional; summary of the method: as §3
# Neisseria gonorrhoeae [4] = experiment: Antimicrobial activity against Neisseria gonorrhoeae ATCC 49226 after 24 hrs by broth microdilution assay; type: functional; conditions: ATCC 49226, 24 h
# Summary of the method: (§4)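 Neisseria tested by NCCLS broth microdilution in gonococcal typing broth. Final inoculum about 5×10^5 CFU/mL; 2-fold compound dilutions from DMSO; DMSO turbidity control; 37 °C with 5% CO₂ without agitation, 24 h. MIC = lowest concentration with no visible growth.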
# Enterobacter cloacae = experiment: Antimicrobial activity against Enterobacter cloacae ATCC 13047 at 64 ug/mL after 24 hrs by broth microdilution assay; type: functional, organism-based; summary of the method: as §3
# [5] = system: Stenotrophomonas maltophilia; experiment: Antimicrobial activity against Stenotrophomonas maltophilia ATCC 13637 at 64 ug/mL after 24 hrs by broth microdilution assay; type: functional, organism-based; summary of the method: as §3
# Staphylococcus aureus = experiment: Antimicrobial activity against Staphylococcus aureus ATCC 29213 at 64 ug/mL after 24 hrs by broth microdilution assay; type: functional, organism-based; summary of the method: as §3
# Candida albicans = experiment: Antimicrobial activity against Candida albicans ATCC 90028 at 64 ug/mL after 48 hrs by broth microdilution assay; type: functional, organism-based
# Summary of the method: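 Yeast NCCLS broth microdilution (M27-A). Inoculum 0.5 to 2.5×10^3 CFU/mL; 2-fold dilutions in 0.165 M MOPS-buffered RPMI 1640, pH 7.0; compound from DMSO, DMSO-only turbidity control; 35 °C without agitation; read at 48 h (Candida). MIC = lowest concentration giving no visible growth.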
# Enterococcus faecalis = experiment: Antimicrobial activity against Enterococcus faecalis ATCC 29212 at 64 ug/mL after 24 hrs by broth microdilution assay; type: functional, organism-based; summary of the method: as §3
# [6] = Inhibition of tubulin polymerization
# Summary of the method: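 Turbidimetry at 350 nm. Compound at varying concentrations preincubated with 10 μM (1.0 mg/mL) purified tubulin, chilled on ice, then 0.4 mM GTP added and polymerization followed at 30 °C. Extent of polymerization at 20 min measured.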
# Streptococcus pneumoniae [7] = experiment: Antimicrobial activity against Streptococcus pneumoniae ATCC 6303 at 64 ug/mL after 24 hrs by broth microdilution assay; type: functional, organism-based
# Summary of the method: (§5)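 Streptococcus tested by NCCLS broth microdilution in cation-adjusted MHII broth with 3% lysed horse blood. Final inoculum about 5×10^5 CFU/mL; 2-fold compound dilutions from DMSO; DMSO turbidity control; 35 °C without agitation, 24 h. MIC = lowest concentration with no visible growth.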
# MCF7 = experiment: Cytotoxicity against human MCF7 cells after 48 hrs by sulforhodamine B assay; type: functional; conditions: MCF7, 48 h; summary of the method: as §1
# Cryptococcus neoformans [8] = experiment: Antimicrobial activity against Cryptococcus neoformans ATCC 90112 after 72 hrs by broth microdilution assay; type: functional; conditions: ATCC 90112, 72 h; summary of the method: as §2
# HUVEC [9] = experiment: Induction of microtubule depolymerization in HUVEC at 1 uM after 2 hrs; type: functional, cell-based; conditions: Homo sapiens
# Summary of the method: (§6)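 Primary HUVECs from umbilical cords, grown in M199 with 20% human serum, were seeded (~3×10^4) on gelatin-coated coverslips and grown 24 h at 37 °C. Compound in DMSO was added (final 1, 10 or 100 μM), with duplicate plates. Cells were fixed in ice-cold methanol and immunostained for α-tubulin (TRITC secondary) and with Hoechst. Microtubule disruption was scored by confocal microscopy.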
# HUVEC [10] = experiment: Induction of microtubule depolymerization in HUVEC at 10 uM after 1 hr; type: functional, cell-based; conditions: Homo sapiens
# Summary of the method: (§7)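 Primary HUVECs from umbilical cords grown in M199 with 20% human serum, CD31-authenticated. About 3×10^4 cells on gelatin-coated coverslips, 24 h at 37 °C, then compound from DMSO for 30 min to 4 h, in duplicate. Cells methanol-fixed, stained with anti-α-tubulin and TRITC secondary plus Hoechst, imaged by confocal microscopy and scored for microtubule damage.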
# HUVEC [11] = experiment: Induction of microtubule depolymerization in HUVEC at 10 uM after 4 hrs; type: functional, cell-based; conditions: Homo sapiens; summary of the method: as §7
# HUVEC [12] = experiment: Induction of microtubule depolymerization in HUVEC at 1 uM after 4 hrs; type: functional, cell-based; conditions: Homo sapiens; summary of the method: as §6
# HUVEC [13] = experiment: Induction of microtubule depolymerization in HUVEC at 10 uM after 30 mins; type: functional, cell-based; conditions: Homo sapiens; summary of the method: as §7
# HUVEC [14] = experiment: Induction of microtubule depolymerization in HUVEC at 10 uM after 2 hrs; type: functional, cell-based; conditions: Homo sapiens; summary of the method: as §7
# Streptococcus pneumoniae [15] = experiment: Antimicrobial activity against Streptococcus pneumoniae ATCC 6303 after 24 hrs by broth microdilution assay; type: functional; conditions: ATCC 6303, 24 h; summary of the method: as §5
# HUVEC [16] = experiment: Induction of microtubule damage in HUVEC at 1 uM after 30 mins; type: functional, cell-based; conditions: Homo sapiens; summary of the method: as §7
# HUVEC [17] = experiment: Induction of microtubule damage in HUVEC at 1 uM after 1 hr; type: functional, cell-based; conditions: Homo sapiens; summary of the method: as §7
# Micrococcus luteus [18] = experiment: Antimicrobial activity against Micrococcus luteus Presque Isle 456 at 64 ug/mL after 24 hrs by broth microdilution assay; type: functional, organism-based; summary of the method: as §3
# Neisseria gonorrhoeae [19] = experiment: Antimicrobial activity against Neisseria gonorrhoeae ATCC 49226 at 64 ug/mL after 24 hrs by broth microdilution assay; type: functional, organism-based; summary of the method: as §4
Structure (SMILES),GI50 (NCI-H460),GI50 (BXPC-3),GI50 (KM-20L2),Activity [1],EC50 (P388),GI50 (DU-145),GI50 (SF-268),Activity (Cryptococcus neoformans [2]),Activity (Escherichia coli),MIC (Neisseria gonorrhoeae [4]),Activity (Enterobacter cloacae),Activity [5],Activity (Staphylococcus aureus),Activity (Candida albicans),Activity (Enterococcus faecalis),Activity (Streptococcus pneumoniae [7]),GI50 (MCF7),also measured
COc1ccc(/C=C\c2cc(OC)c(OC)c(OC)c2)cc1O [COMBRETASTATIN A4],0.0006 mg/L,0.39 mg/L,0.061 mg/L,81%,0.0003 mg/L,0.0008 mg/L,< 0.001 mg/L,,,,,,,,,,,
COc1ccc(/C=C\c2cc(Br)c(OC)c(OC)c2)cc1O,0.00038 mg/L,0.64 mg/L,0.59 mg/L,89%,0.0021 mg/L,0.00082 mg/L,0.0005 mg/L,inactive,inactive,32 mg/L,inactive,inactive,inactive,inactive,inactive,inactive,0.00046 mg/L,MIC (Micrococcus luteus [3]): 32 mg/L; IC50 [6]: 1.5 µM
COc1ccc(/C=C\c2cc(Cl)c(OC)c(OC)c2)cc1O,0.00026 mg/L,0.32 mg/L,0.27 mg/L,85%,0.0024 mg/L,0.00025 mg/L,< 0.0009 mg/L,,inactive,16 mg/L,inactive,inactive,inactive,inactive,inactive,,0.0026 mg/L,MIC (Cryptococcus neoformans [8]): 64 mg/L; Activity (HUVEC [9]): Active; Activity (HUVEC [10]): Active; MIC (Micrococcus luteus [3]): 32 mg/L; Activity (HUVEC [11]): Active; Activity (HUVEC [12]): Active; Activity (HUVEC [13]): Active; IC50 [6]: 1.6 µM; Activity (HUVEC [14]): Active; MIC (Streptococcus pneumoniae [15]): 32 mg/L; Activity (HUVEC [16]): Active; Activity (HUVEC [17]): Active
COc1ccc(/C=C/c2cc(Br)c(OC)c(OC)c2)cc1O,0.15 mg/L,1.6 mg/L,1.2 mg/L,,0.0174 mg/L,0.13 mg/L,0.18 mg/L,inactive,inactive,,inactive,inactive,inactive,inactive,inactive,inactive,0.14 mg/L,Activity (Micrococcus luteus [18]): inactive; Activity (Neisseria gonorrhoeae [19]): inactive
COc1ccc(/C=C\c2cc(F)c(OC)c(OC)c2)cc1OP(=O)([O-])[O-].[Na+].[Na+],0.0094 mg/L,0.59 mg/L,1.5 mg/L,,0.0298 mg/L,0.0036 mg/L,0.0051 mg/L,,,16 mg/L,,,,,,,0.0044 mg/L,
COc1ccc(/C=C\c2cc(F)c(OC)c(OC)c2)cc1OP(=O)(O)O,,,,,,,,inactive,inactive,,inactive,inactive,inactive,inactive,inactive,inactive,,Activity (Micrococcus luteus [18]): inactive
COc1ccc(/C=C/c2cc(Cl)c(OC)c(OC)c2)cc1O,0.034 mg/L,0.59 mg/L,1.4 mg/L,,0.027 mg/L,0.038 mg/L,0.048 mg/L,,,,,,,,,,0.041 mg/L,
COc1ccc(/C=C\c2cc(Br)c(OC)c(OC)c2)cc1OP(=O)([O-])[O-].[Mg+2],0.0039 mg/L,0.074 mg/L,0.27 mg/L,,< 0.01 mg/L,0.0045 mg/L,0.0053 mg/L,,,,,,,,,,0.0045 mg/L,

# — ChEMBL document CHEMBL1151261, “Antineoplastic agents. 509: synthesis of fluorcombstatin phosphate and related 3-halostilbenes(1)” (J Nat Prod, 2005)
